Bioassay records (PubChem BioAssay)
S1P1 ag pot = S1P1 (human) agonism or agonism potentiation; P21453; S1P1 CRE-bla cells, forskolin, beta-lactamase FRET, potentiator mode; S1P1 agonist co-added at EC20, 2 nM; 100% = saturating reference agonist, 0% = basal; activation, % at 9.5 µM; actives 0.57% (n = 56,000);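 active means activation above a cutoff set at the mean activation of all tested compounds plus 3 SD, cut at about 54% in these data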;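 further: forskolin at 4 µM as EC80 and the EC20 agonist is SEW2871; 100% = SEW2871 at its EC100 plus forskolin at EC80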
HTR1E agonist = agonists of human 5-HT1E serotonin receptor; CHO 5-HT1E Ga15 NFAT-bla reporter, FRET; 0% DMSO wells, 100% control agonist wells; activation, % at 6 µM; actives 0.69% (n = 65,000);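 active means activation above a set limit, the screen-wide mean activation plus 3 SD, cut at about 8.5% in these data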;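 further: 100% = positive control agonist at 1 µM giving full maximal response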
Target sequence (P28566 whole entry, looked up): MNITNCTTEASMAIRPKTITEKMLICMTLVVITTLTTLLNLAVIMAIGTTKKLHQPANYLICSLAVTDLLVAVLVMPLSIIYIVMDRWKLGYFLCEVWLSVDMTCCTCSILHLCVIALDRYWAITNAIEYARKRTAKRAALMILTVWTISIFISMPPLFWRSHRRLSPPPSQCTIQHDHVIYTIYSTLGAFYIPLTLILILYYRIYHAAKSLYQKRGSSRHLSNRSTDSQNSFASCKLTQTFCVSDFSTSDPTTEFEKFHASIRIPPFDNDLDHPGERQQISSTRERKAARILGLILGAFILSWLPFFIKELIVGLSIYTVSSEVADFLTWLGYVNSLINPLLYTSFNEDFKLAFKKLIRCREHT
HTR1A agonist = agonists of human 5-HT1a serotonin receptor | CHO 5-HT1a Ga15 NFAT-bla reporter, FRET ratio; 0% basal, 100% maximal reference agonist | activation, % at 10 µM | actives 0.56% (n = 65,000);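 active means activation above the screen-wide mean activation plus 3 SD, cut at about 19% in these data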;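 further: 0% = DMSO wells and 100% = 5-CT at EC100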
HTR1E antagonist = antagonists of human 5-HT1E serotonin receptor; P28566; CHO 5-HT1E Ga15 NFAT-bla reporter, FRET, antagonist; inhibition, % at 6 µM; actives 0.99% (n = 65,000); AID 571;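 active means inhibition above a set limit, the mean inhibition across every tested compound plus 3 SD, cut at about 29% in these data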;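 further: signal is the 460 over 535 nm emission ratio of beta-lactamase substrate; 0% = agonist plus DMSO wells and 100% = wells without agonist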
S1P3 ag = agonists of human S1P3 receptor. activation, % at 4.5 µM. S1P3 NFAT-BLA reporter cells, agonism, FRET ratio; relative to 1 µM S1P, basal subtracted. actives 0.1% (n = 60,000);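 active means activation above the screen-wide mean plus 3 SD, cut at about 4.5% in these data, passing the limit was not always enough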
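Measure – % activation relative to 1 µM S1P (100%), per plate · System – stable CHO line with human S1P3, Gα16, NFAT-BLA reporter · Timing – cells plated overnight, compound 4 h 37 °C, substrate 2 h RT · Technique – fluorescent BLA substrate, ex 405 nm, em 460/535 nm ratio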
5-HT1A blocker = antagonists of human 5-HT1a serotonin receptor; P08908; AID 612; CHO 5-HT1a Ga15 NFAT-bla reporter, antagonist mode; inhibition, % at 10 µM; actives 0.68% (n = 62,000);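 active means inhibition above the mean of all tested compounds plus 3 SD, cut at about 43% in these data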;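 further: receptor stimulated by 5-CT agonist at 100 nM near EC80; beta-lactamase reporter measured by ratiometric fluorescence of a cleavable substrate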
* hit, by the source's call; nt = not tested or not shown. Hits are enriched below; roughly 2.9% of the tested compounds scored in any of these assays.

SMILES	S1P1 ag pot	HTR1E agonist	HTR1A agonist	HTR1E antagonist	S1P3 ag	5-HT1A blocker
CCN1CCN(C(c2cccs2)C(C)NC(=O)c2cccnc2)CC1 (stereo not drawn)	1	0	-1	-5	0	-10
COc1cccc(C2=CC(c3ccc(C)cc3)n3ncnc3N2)c1 (stereo not drawn)	4	0	0	29*	-1	29
CCCn1c(=O)c(C(=O)Nc2nnc(CC)s2)c(O)c2ccccc21	-1	0	-2	7	-1	16
CCCn1c(CNS(=O)(=O)c2ccc(C)cc2)nc2ccccc21	-5	0	-1	-1	0	13
O=C(c1cnn(-c2nc3ccccc3s2)c1)c1ccccc1O	-12	0	21*	12	-1	-7
O=C(Nc1cccc(S(=O)(=O)c2cccc(NC(=O)C3CC3)c2)c1)C1CC1	30	0	0	-8	0	-2
Cc1[nH]c2c(C)cccc2c(=O)c1Br	8	0	-2	11	0	-15
Cc1cc2nsnc2c(S(=O)(=O)NCC(=O)O)c1C	-9	1	-2	-8	-1	-6
O=C(Nc1ccc(-c2nc3ncccc3o2)cc1)c1ccco1	nt	-1	0	-11	0	10
CC(=O)c1ccc(N2CCN(c3ccc(C(F)(F)F)cn3)CC2)cc1	88*	0	-2	8	-2	-16
CN1/C(=C\C(=O)COc2ccc3c(c2)OCO3)C(C)(C)c2ccccc21	29	14*	-5	1	-1	10
N#Cc1nc(COc2ccccc2)oc1N1CCN(Cc2ccccc2)CC1	3	-2	-5	5	-1	46*
COc1cc(OC)c(-c2nn3c(C4CCCCC4)nnc3s2)cc1OC	-75	1	3	33*	0	-2
CN(C)c1ccc(-c2nn3c(-c4ccc(Cl)cc4Cl)nnc3s2)cc1	7	-1	0	37*	0	17
COc1cc2[nH]c3c(N4CCN(c5ccc(Cl)cc5)CC4)ncnc3c2cc1OC	2	2	2	7	-2	-8
COCCn1c(SCc2ccc(C(=O)OC)o2)nc2ccccc2c1=O	-9	-1	-1	21	0	24
COc1ccc(CCN2CC(C#N)=C3c4cc(OC)c(OC)cc4CCN3C2)cc1OC	-10	2	2	38*	-1	11
COc1ccc(N2C(=O)CC(Sc3nnc(-c4ccccc4)o3)C2=O)cc1 (stereo not drawn)	-20	0	-3	-5	-1	47*
CCN1CCCC1CNC(=O)c1nn(-c2ccc(C)cc2)c(=O)c2c1c1ccccc1n2C (stereo not drawn)	-8	37*	0	-7	0	-11
COc1ccc(N2CCN(c3nc4c(c(=O)[nH]c(=O)n4C)n3Cc3ccccc3Cl)CC2)cc1	-24	0	-3	-8	0	-3
CCC(=O)N1CCN(c2ccccc2NC(=O)COc2cc(C)ccc2C(C)C)CC1	-11	-1	5	3	2	58*
CCOC(=O)C1CSC(CC(=O)Nc2ccc(Cl)cc2)C(=O)N1 (stereo not drawn)	1	-1	-3	3	-1	-9
O=c1c2cn[nH]c2[nH]c(=S)n1-c1ccccc1F	-2	-1	-4	7	2	-7
O=C(CSc1nnnn1-c1ccccc1)CC(=O)Nc1ccc(Cl)cc1	20	0	0	-4	0	14
C=CCNc1nc(-c2c(C)nc3sccn23)cs1	nt	1	1	-11	11	-17
SMILES	S1P1 ag pot	HTR1E agonist	HTR1A agonist	HTR1E antagonist	S1P3 ag	5-HT1A blocker
Cc1sc(NC(=O)CSc2nnc(C)c(=O)[nH]2)c(C#N)c1C	-9	-1	-2	0	-1	6
CCCC(=O)c1c(C)c2ccccc2n1C	0	0	-2	-2	-2	6
CCOC(=O)C1=C(C)NC(=O)NC1c1c(O)ccc2ccccc12 (stereo not drawn)	-27	1	0	2	0	-5
Fc1ccc(-c2nnc3ccc(N4CCc5ccccc5C4)nn23)cc1	-47	1	2	9	0	-11
CCN1CCN(c2ncc(C(=O)Nc3cc(Cl)ccc3OC)c3ccccc23)CC1	22	40*	0	20	-1	-10
CS(=O)(=O)n1nc(OC(=O)c2cccc3ccccc23)cc1N	65*	-1	-2	-2	-2	43*
O=C(CNC(=O)c1cnccn1)Nc1ccc(F)c(F)c1F	nt	1	1	-5	nt	-6
CCOC(=O)CN(C(=O)CSc1nnc(-c2ccc(OC)c(OC)c2)o1)c1ccc(F)cc1	-12	0	22*	18	-1	-2
c1ccc2c(c1)CCN2CCN1CCc2ccccc21	6	-1	-1	9	0	9
CCN(CC)c1ccc(NC(=O)c2cccc(OC)c2)c(C)c1	0	0	-1	1	-1	18
Cc1cc(-n2c(=O)c(C#N)cc3c(=O)n4ccccc4nc32)no1	-124	19*	72*	-39	11*	-114
N#CCSc1nnc(-c2ccccc2)c(-c2ccccc2)n1	22	0	0	2	6.3*	-7
O=C(CCN1C(=O)COc2ccccc21)NCCN1CCN(c2cccc(Cl)c2)CC1	13	9.6*	3	7	-1	33
Cc1cccc2cc3c(nc12)SC(=NCC1CCCO1)N(Cc1ccco1)C3 (stereo not drawn)	-4	1	-3	32*	0	57*
CCN(CC)c1nc(Nc2ccc(Cl)cc2)nc(OCC#N)n1	-16	0	1	33*	-1	31
c1ccc(-c2nnc(-c3ccccn3)nn2)nc1	nt	0	-1	-5	nt	6
Cc1cccc(NC(=O)C2CCN(S(=O)(=O)c3cccc4cccnc34)CC2)n1	-17	1	-2	-2	0	0
CCOc1cc(C2c3c(oc4cc(C)c(Cl)cc4c3=O)C(=O)N2Cc2ccco2)ccc1O (stereo not drawn)	-8	9.8*	1	-8	0	-3
C=C(C)C1Cc2nc(N)nc(C)c2C1 (stereo not drawn)	-16	0	3	-6	0	-3
OCCCc1nc2n(n1)C(c1cccs1)C=C(c1ccccc1)N2 (stereo not drawn)	-1	2	2	17	2	7
O=c1c2cc(Cl)ccc2nc2ccc(N3CCCC3)nn12	-8	0	-3	8	-1	5
O=S1(=O)C=C(Sc2nc3ccccc3s2)c2ccccc21	114*	0	-4	106*	-2	98*
Cc1ccc(C2C(C(=O)c3sc(-c4ccccc4)nc3C)=C(O)C(=O)N2CCN(C)C)o1 (stereo not drawn)	nt	-1	-2	-1	1	-10
Cc1nn(-c2ccccc2)c2sc(C(=O)N3CCOCC3)cc12	9	1	1	36*	0	8
Cc1ccc(C(=O)N2CCCC(c3nc4c(nnn4Cc4ccccc4)c(=O)[nH]3)C2)cc1 (stereo not drawn)	15	0	21*	8	-1	4
